The subject of test [1] is Streptococcus pyogenes. The test can be described thus: The compound was tested in vitro for antibiotic activity against Streptococcus pyogenes 930.
In test [2] the test system is Pseudomonas aeruginosa. The test can be described thus: Compound was tested in vitro for antibiotic activity against the bacteria Pseudomonas aeruginosa 5007. It counts as functional. In outline: (§1)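 Overnight cultures were grown in brain-heart infusion broth at 36 °C. The compound was diluted twofold in brain-heart infusion agar over a range of 200 to 0.005 µg/mL (final). Each plate received about 10⁴ organisms and was incubated at 36 °C for 18 h. The MIC was taken as the lowest concentration giving no visible growth.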

Test [3] concerns Acinetobacter. Put plainly: Compound was tested in vitro for antibiotic activity against the bacteria Acinetobacter sp. CMX669. In kind it is functional. An outline of the steps: as §1
Test [4] concerns Staphylococcus aureus. The test can be described thus: The compound was tested in vitro for antibiotic activity against Staphylococcus aureus ATCC 6538P. In kind it is functional. In outline:
as §1

Test [5] concerns Staphylococcus epidermidis. The test can be described thus: The compound was tested in vitro for antibiotic activity against Staphylococcus epidermidis 3519. In kind it is functional. In outline: as §1
Test [6] concerns Staphylococcus aureus. Put plainly: The compound was tested in vitro for antibiotic activity against Staphylococcus aureus 686B. In kind it is functional. In outline:
as §1

The test system of test [7] is Pseudomonas aeruginosa. The test can be described thus: Compound was tested in vitro for antibiotic activity against the bacteria Pseudomonas aeruginosa K799/WT. It counts as functional. In outline:
as §1

For test [8], the system named is Escherichia coli. Put plainly: Compound was tested in vitro for antibiotic activity against the bacteria Escherichia coli juhl. In kind it is functional. In outline: as §1
The subject of test [9] is Klebsiella pneumoniae. The test can be described thus: Compound was tested in vitro for antibiotic activity against the bacteria Klebsiella pneumoniae 8045. It counts as functional. An outline of the steps:
as §1

For test [10], the system named is Enterococcus faecium. The test can be described thus: The compound was tested in vitro for antibiotic activity against […] ATCC 8043. It counts as functional. In outline: as §1
For test [11], the system named is Klebsiella aerogenes. The test can be described thus: Compound was tested in vitro for antibiotic activity against bacteria Enterobacter aerogenes ATCC 13048. It counts as functional. In outline:
as §1

Structures are written as SMILES. Converted amounts (≈) assume the structure as drawn.

In the case of `CN1CCN(c2cc3c(cc2F)c(=O)c(C(=O)O)cn3-c2ccccc2)CC1`, in [1], the MIC was determined as 3.1 µg/mL (≈ 8.13 µM).

For the compound `CCC(=O)N1CCN(c2cc3c(cc2F)c(=O)c(C(=O)O)c2sc4ccccc4n23)CC1`, the MIC is greater than 100 µg/mL in test [2]; 0.1 µg/mL (≈ 0.221 µM) in test [3]; 0.39 µg/mL (≈ 0.86 µM) in test [4]; 0.39 µg/mL (≈ 0.86 µM) in test [5]; 0.39 µg/mL (≈ 0.86 µM) in test [6]; greater than 100 µg/mL in [7]. Also, the MIC turned out to be 6.2 µg/mL (≈ 13.7 µM) in test [8]; 1.56 µg/mL (≈ 3.44 µM) in [9]; 3.1 µg/mL (≈ 6.84 µM) in test [1]; 6.2 µg/mL (≈ 13.7 µM) in test [10]; 12.5 µg/mL (≈ 27.6 µM) in test [11].

In test [1], `Cc1ccccc1-n1cc(C(=O)O)c(=O)c2cc(F)c(N3CCN(C)CC3)cc21` yielded an MIC of 50 µg/mL (≈ 126 µM).

As to `O=C(O)c1cn(-c2ccccc2)c2cc(N3CCNCC3)c(F)cc2c1=O`, the minimum inhibitory concentration (MIC) in [5] stood at 0.78 µg/mL (≈ 2.12 µM); in test [1], 1.56 µg/mL (≈ 4.25 µM).

In the case of `O=C(O)c1c(=O)c2cc(F)c(N3CCNCC3)cc2n2c1sc1ccccc12`, the MIC was 1.56 µg/mL (≈ 3.93 µM) in [2]; 0.39 µg/mL (≈ 0.981 µM) in test [3]; 0.39 µg/mL (≈ 0.981 µM) in [4]; 0.39 µg/mL (≈ 0.981 µM) in test [5]; 0.39 µg/mL (≈ 0.981 µM) in test [6]; 1.56 µg/mL (≈ 3.93 µM) in test [7]. The minimum inhibitory concentration (MIC) came to 0.2 µg/mL (≈ 0.503 µM) in test [8]; 0.2 µg/mL (≈ 0.503 µM) in test [9]; 0.78 µg/mL (≈ 1.96 µM) in test [1]; 0.78 µg/mL (≈ 1.96 µM) in test [10]; 0.78 µg/mL (≈ 1.96 µM) in test [11].

Regarding `CC(=O)N1CCN(c2cc3c(cc2F)c(=O)c(C(=O)O)c2sc4ccccc4n23)CC1`, the minimal inhibitory concentration (MIC) in test [2] was greater than 100 µg/mL; in [3], 6.2 µg/mL (≈ 14.1 µM); in [4] it was 0.2 µg/mL (≈ 0.455 µM); in [5], 0.39 µg/mL (≈ 0.887 µM); in [6], 0.2 µg/mL (≈ 0.455 µM); in test [7] it was greater than 100 µg/mL. For the same compound, the MIC was 6.2 µg/mL (≈ 14.1 µM) in test [8]; 1.56 µg/mL (≈ 3.55 µM) in test [9]; 3.1 µg/mL (≈ 7.05 µM) in test [1]; 6.2 µg/mL (≈ 14.1 µM) in [10]; greater than 100 µg/mL in test [11].

Turning to `CN1CCN(c2cc3c(cc2F)c(=O)c(C(=O)O)c2sc4ccccc4n23)CC1`, the minimum inhibitory concentration (MIC) in test [2] turned out to be 6.2 µg/mL (≈ 15.1 µM); in test [3], 0.39 µg/mL (≈ 0.948 µM); in test [4], 0.39 µg/mL (≈ 0.948 µM); in test [5], 0.78 µg/mL (≈ 1.9 µM); in [6] it was 0.39 µg/mL (≈ 0.948 µM); in test [7] it was 6.2 µg/mL (≈ 15.1 µM). The minimal inhibitory concentration (MIC) came to 0.78 µg/mL (≈ 1.9 µM) in [8]; 0.39 µg/mL (≈ 0.948 µM) in [9]; 1.56 µg/mL (≈ 3.79 µM) in [1]; 1.56 µg/mL (≈ 3.79 µM) in [10]; 1.56 µg/mL (≈ 3.79 µM) in test [11].

As to `Cc1cccc(C)c1-n1cc(C(=O)O)c(=O)c2cc(F)c(N3CCN(C)CC3)cc21`, the MIC in [1] is greater than 100 µg/mL.

Compound `CCn1cc(C(=O)O)c(=O)c2cc(F)c(N3CCNCC3)cc21` [NORFLOXACIN] registered an MIC in test [1] of 3.1 µg/mL (≈ 9.71 µM).
